Assay outcomes as filed in PubChem BioAssay.
SUMO1-SIM PPI: SUMO1-SIM interaction modulation; P63165; SUMO1 binding to a labelled peptide, TR-FRET, 1 h; inhibition, % at 20 µM; hit rate 0.33% among 360,000; AID 602429; in the data active = inhibition above about 37%
Target sequence (P63165 whole entry, looked up): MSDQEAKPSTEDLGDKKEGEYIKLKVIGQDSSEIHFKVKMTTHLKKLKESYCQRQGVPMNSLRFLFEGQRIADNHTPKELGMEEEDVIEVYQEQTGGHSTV
Scp1 inh: inhibitors of human Scp-1 phosphatase; Q9GZU7; Recombinant Scp1, phosphopeptide, malachite green phosphate absorbance; inhibition, % at 20 µM; hit rate 0.88% among 340,000; AID 493091;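 active = inhibition above about 50% at 20 µM, limit read from the data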;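 also: plate controls were DMSO wells with enzyme for no effect and wells lacking enzyme for full effect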
Target sequence (Q9GZU7 76-261 limits assumed): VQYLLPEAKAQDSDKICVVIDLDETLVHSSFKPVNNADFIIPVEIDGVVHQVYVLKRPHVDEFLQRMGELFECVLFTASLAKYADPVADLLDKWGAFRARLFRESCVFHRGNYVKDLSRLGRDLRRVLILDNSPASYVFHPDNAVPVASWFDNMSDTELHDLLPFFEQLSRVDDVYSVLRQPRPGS
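Test system – truncated SCP-1 phosphatase (76-261aa) · Reagent – Phosphorylated 17-residue peptide substrate · Incubation – 45 min room-temperature reaction, 5 min colour, 30 min stabiliser · Detection – colorimetric phosphate reagent with accelerator and stabiliser, absorbance at 630 nm · Measure – % inhibition at 20 µM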
STEP inh: inhibitors of human striatal-enriched phosphatase STEP; P54829; recombinant STEP, OMFP fluorogenic substrate, fluorescence; inhibition, % at 20 µM; hit rate 0.25% among 360,000;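 active = inhibition at 20 µM, scaled per plate between control wells, above about 37%, limit read from the data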;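 also: 0% = DMSO with enzyme and substrate and 100% = substrate only without enzyme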
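System: isolated STEP enzyme; schedule: 20 min enzyme reaction at room temperature, protected from light; medium: Bis-Tris buffer pH 6.0, 2.5 mM DTT, 0.005% Tween 20; signal: fluorescence, 480/540 nm; dosing: single compound dose of 20 µM, 1% DMSO final; also added: OMFP substrate, 25 µM final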
SUMO HTRF inh: blocks human SUMOylation mediated by UBC9 | P63279 | HTRF SUMOylation assay, SAE1/SAE2 + UBC9, in vitro | inhibition, % at 35 µM | hit rate 0.36% among 290,000 | AID 2006; in the data active = inhibition above about 50%, passing the limit was not always enough
Target sequence (P63279 whole entry, looked up): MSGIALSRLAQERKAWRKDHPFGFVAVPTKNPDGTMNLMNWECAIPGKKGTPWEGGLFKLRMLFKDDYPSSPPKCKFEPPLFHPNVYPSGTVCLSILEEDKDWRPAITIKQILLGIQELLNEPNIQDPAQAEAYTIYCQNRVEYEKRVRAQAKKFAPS
LMPTP inh: blocks human LMPTP phosphatase; hit rate 0.22% among 360,000; recombinant LMPTP-A, OMFP fluorogenic substrate, fluorescence intensity; AID 651560; P24666; inhibition, % at 20 µM;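 active = compounds that cut the enzyme signal by at least half of the control window in the single-dose screen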;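 also: plate controls were DMSO wells with enzyme plus substrate for no effect and substrate without enzyme for full effect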
Target sequence (P24666 whole entry, looked up): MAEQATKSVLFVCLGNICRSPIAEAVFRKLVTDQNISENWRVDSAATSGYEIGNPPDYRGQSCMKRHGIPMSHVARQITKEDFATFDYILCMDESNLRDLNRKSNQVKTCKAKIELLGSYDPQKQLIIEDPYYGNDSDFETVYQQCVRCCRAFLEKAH
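Test system – LMPTP-A phosphatase enzyme · Quantity – 0.625 nM LMPTP-A final · Reagent – OMFP substrate, 400 µM final · Dosing – one test concentration per compound, 20 µM, with 3% DMSO overall · Timing – 50 min enzyme reaction at room temperature, protected from light · Detection – fluorescence intensity · Controls – substrate-only low control, DMSO enzyme-plus-substrate high control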
DNMT1 block: inhibitors of human DNMT1 | P26358 | DNMT1 molecular beacon, Hinp1I cleavage, fluorescence | inhibition (reported as % activation of signal), % at 10 µM | hit rate 0.83% among 360,000; in the data active = inhibition above about 50%
* = called active by the depositor; nt = no result given. Most compounds without a hit are left out; they make up all but 1.9% or so of the library.

SMILES	SUMO1-SIM PPI	Scp1 inh	STEP inh	SUMO HTRF inh	LMPTP inh	DNMT1 block
Cn1ccsc1=NC(=O)c1ccc(S(C)(=O)=O)cc1	7.2	-9.0	-0.8	11.4	-0.2	0.4
CC(C)(C)OC(=O)NCCCCCNC(=O)c1ncn2c1c(=O)[nH]c1ccccc12	13.6	nt	0.8	nt	-0.8	1.4
CC1CCCN(CCCNC(=O)C2CC(=O)N(c3ccc(F)c(Cl)c3)C2)C1 (stereo not drawn)	41.9*	-10.8	-0.7	14.7	-0.8	-2.9
Cc1cccn2cc(-c3ccc(S(=O)(=O)N4CCOCC4)cc3)nc12	4.8	-4.6	-1.0	55.6*	0.4	-6.9
O=C(O)c1cc2cccc(S(=O)(=O)N3CCOCC3)c2cc1O	-3.1	3.3	0.8	51.8*	-0.6	18.1
CCOC(=O)c1c(S(=O)(=O)NCC(=O)N2CCN(c3ccc(F)cc3)CC2)c(C)n(C)c1C	-0.5	10.9	-0.1	-4.7	-1.6	0.5
Cc1cccn2c(=O)c3cc(C(=O)NCCc4ccccc4)c(=N)n(CCCn4ccnc4)c3nc12	-5.1	4.1	-1.5	-1.7	64.2*	12.9
O=C(N/N=C/c1ccccc1O)c1cccc(C(F)(F)F)c1	3.6	52.8*	4.9	6.6	19.7	3.0
O=C(NNC(=O)c1ccccc1-n1cccc1)c1cccnc1	4.0	nt	-1.9	nt	-1.2	2.9
C=C(C)C(=O)Nc1cccc(C2=NOC3(C2)C[C@@H](C(N)=O)N(C(=O)c2ccc(Cl)cc2)C3)c1 (stereo partly drawn)	nt	70.6*	nt	20.2	nt	nt
CCOC(=O)[C@]12CCC=C1N(Cc1cccc3ccccc13)C(=O)[C@H](CC(=O)N1CCN(C(=O)C3CC3)CC1)C2	2.5	nt	nt	nt	-0.6	nt
COCCNC(=S)N1CCc2cc(OC)c(OC)cc2C1c1cccs1 (stereo not drawn)	-1.4	-11.6	-2.3	0.5	-0.5	-3.1
O=C(CC[C@H]1O[C@@H](n2ccc(=O)[nH]c2=O)[C@H](O)[C@@H]1O)N[C@@H](Cc1ccccc1)C(=O)NCc1ccccc1	1.2	nt	-2.0	nt	-1.8	3.4
Cc1cccc(C)c1-n1cccc1/C=C1/C(=N)N2C(=NC1=O)SN=C2S(C)(=O)=O	-1.3	2.6	-2.9	18.3	1.8	-4.5
Cc1cc(N2CCN(C(C(=O)NC3CCCC3)c3ccco3)CC2)c2ccccc2n1 (stereo not drawn)	5.9	nt	nt	nt	56.5*	nt
CCOC(=O)C1CC(CN2C(=O)c3ccccc3C2=O)OC1=O (stereo not drawn)	-9.2	-3.9	1.1	nt	-0.3	6.3
COc1ccc(OCC(=O)OCC(=O)Nc2ccc3[nH]c(=O)[nH]c3c2)cc1	61.9*	-7.5	-2.3	nt	-2.0	5.4
N#Cc1cc2ccc(N3CCOCC3)cc2cc1C#N	44.0*	-9.8	-0.3	88.7	0.7	14.3
N#C/C(=C/c1ccc(-c2cccc([N+](=O)[O-])c2)o1)C(=O)Nc1nc(-c2cccs2)cs1	-12.8	-1.0	-1.4	nt	2.5	30.5
COc1ccc(C)cc1Nc1n[n+](-c2ccccc2)c(-c2ccc(N(C)C)cc2)s1	-44.0	13.6	-1.3	15.2	6.1	60.0*
O=C(CSc1nnc(-c2ccco2)c(-c2ccco2)n1)c1ccccc1	29.9	45.0	5.4	86.8	8.0	84.7*
O=C(OCC(=O)N1CCN(C(=O)c2ccco2)CC1)c1cc(-c2ccc(Cl)c(Cl)c2Cl)nc2ccccc12	64.3*	-6.7	1.8	-36.0	3.4	-12.8
COc1ccccc1C(=O)NCC(=O)OCC(=O)Nc1ccc2[nH]c(=O)[nH]c2c1	46.8*	-6.6	-2.9	nt	-0.5	1.6
COC(=O)c1ccccc1-c1ccc(/C=C2\C(=O)N(c3ccccc3)N=C2c2ccccc2)o1	38.9	-7.7	2.9	-6.5	4.7	13.5
Cc1ccc(OCC(=O)Nc2ccccc2C(=O)N2CCCC2)cc1	-4.4	-1.8	-0.7	6.4	-0.3	-0.2
SMILES	SUMO1-SIM PPI	Scp1 inh	STEP inh	SUMO HTRF inh	LMPTP inh	DNMT1 block
O=C(CN(Cc1ccco1)C(=O)c1ccc(F)cc1)Nc1ccccc1Br	-1.5	-10.2	-1.9	nt	0.0	-3.1
O=C1COc2ccc(C(=O)COC(=O)c3ccco3)cc2N1	-4.1	-8.4	0.5	-17.5	2.4	1.8
Cc1cc2c(=O)cc(-c3ccccc3)oc2c(C(=O)O)c1C	4.5	nt	-1.7	nt	-0.8	-4.2
O=C1CC(SC(=S)C2CCCC2=O)C(=O)N1 (stereo not drawn)	30.3	nt	11.6	nt	0.6	68.8*
Cc1ccc(Cl)cc1Nc1nc(-c2sc(NC(=O)C(C)(C)C)nc2C)cs1	104.3*	14.5	0.8	8.9	1.5	-38.1
O=C(N=Nc1c(O)[nH]c2ccc(F)cc12)c1ccc(NS(=O)(=O)c2cccs2)cc1	-3.7	-10.2	1.6	nt	52.6*	47.8
COc1cc(C2C(C#N)=C(N)Oc3cc(C)oc(=O)c32)cc2c1OCO2 (stereo not drawn)	46.4*	3.4	-1.3	26.9	1.4	18.6
COc1ccc(CCNC(=O)c2cc3c(=O)n4ccccc4nc3n(Cc3ccco3)c2=N)cc1OC	10.0	6.8	0.8	17.2	22.7	8.0
Cc1ccccc1NC(=O)C1CCCN1S(=O)(=O)c1ccc2c(c1)n(C)c(=O)c(=O)n2C (stereo not drawn)	5.2	-9.8	-8.3	12.0	-1.5	5.5
O=C1N(c2ccc(Cl)c(Cl)c2)CN(Cc2ccccc2)CN1n1cnnc1	1.9	-6.0	-1.6	60.7*	-1.2	-3.0
CCOC(=O)C(Cc1ccccc1)C(=O)c1ccco1 (stereo not drawn)	0.5	-4.4	2.1	nt	-0.9	0.3
CCOC(=O)c1sc(N/N=C/c2cc(Br)c(O)c(OC)c2)nc1C	39.5	2.3	83.7*	10.0	-0.2	-9.3
CC1CCN(Cc2c(C(=O)N/N=C/c3cc(Br)ccc3O)nnn2-c2nonc2N)CC1	20.7	-9.8	3.0	76.5*	0.8	41.7
CN1C2=NCCN2C(=O)c2cc(Cl)ccc21	2.9	11.0	0.7	27.0	-1.6	-0.3
COc1ccc(CCNc2ccc(C(CC(N)=O)NC(=O)c3ccc(Br)cc3)cc2[N+](=O)[O-])cc1 (stereo not drawn)	-6.7	0.6	3.0	49.0	1.9	44.1
Cc1ccn2cc(CCNC(=O)CC(C)(C)C)nc2c1	3.1	-14.9	-3.2	12.6	1.2	-1.1
CCCCCCCC/C=C\CCCCCCCC(=O)O	24.4	-6.3	-0.3	-3.8	1.6	59.0*
O=[N+]([O-])c1ccc2c(c1)N([O-])C1(CCCCC1)[N+]2=O	nt	2.3	nt	53.7*	nt	nt
O=C(Nc1ccccc1-c1nc2ccccc2[nH]1)c1ccc(S(=O)(=O)N2CCCCC2)cc1	9.8	-2.0	47.1*	25.5	0.2	-2.1
Nc1cc2c3c(cccc3c1)C(=O)N(CCN1CCCC1)C2=O	-27.4	1.4	-0.6	41.4	21.9	50.9*
CCCCN(C(=O)c1cc(-c2ccco2)nc2ccccc12)c1c(N)n(CCCC)c(=O)[nH]c1=O	1.2	nt	2.1	nt	13.3	33.6
O=C(CCSc1ccc(F)cc1)NNC(=O)c1ccccc1Cl	4.4	-10.4	-3.1	nt	-1.0	2.3
CC(C)(C)OC(=O)CN1C(=O)S/C(=C\c2ccc(-c3cccc(C(=O)O)c3)o2)C1=O	nt	nt	nt	9.4	nt	nt
